Source: ChEMBL document CHEMBL5257120 (Bioorg Med Chem, 2023)
pIC50: −log10 of the molar value. Calls of active or inactive are those of the source. The calls are words filed in the database; no cut-off is given here.

What was measured:
[1] = Toxicity in Swiss albino mouse assessed as haemoglobin level at 50 mg/kg, po administered for 7 days (reference value: 15.66 +/- 0.80 g/dl); type: organism-based; details: in vivo, 168 h, time 7 day
[2] = Toxicity in Swiss albino mouse assessed as haemoglobin level at 300 mg/kg, po administered for 7 days (reference value: 15.66 +/- 0.80 g/dl); type: organism-based; details: in vivo, 168 h, time 7 day
[3] = Toxicity in Swiss albino mouse assessed as morbidity at 5 to 1000 mg/kg, po administered for 7 days; type: organism-based; details: in vivo, 168 h, dose 5-1000 mg/kg, time 7 day
[4] = Toxicity in Swiss albino mouse assessed as change in body weight at 300 mg/kg, po administered for 7 days (reference value: 29.35 +/- 0.57 g); type: organism-based; details: in vivo, 168 h, time 7 day
[5] = Toxicity in Swiss albino mouse assessed as cholesterol level at 5 mg/kg, po administered for 7 days (reference value: 140.17 +/- 3.76 mg/dl); type: organism-based; details: in vivo, 168 h, time 7 day
[6] = Renal toxicity in Swiss albino mouse assessed as creatinine level at 300 mg/kg, po administered for 7 days (reference value: 0.76 +/- 0.06 mg/dl); type: organism-based; details: in vivo, 168 h, time 7 day
Method in brief: (§1)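 Single acute oral dose (5, 50, 300 or 1000 mg/kg) given to Swiss albino mice, n = 6, with 7-day observation. At the end, haematological and serum biochemical parameters were measured. Compared with untreated controls; mean ± SE, ANOVA, p < 0.05.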

[7] = Toxicity in Swiss albino mouse assessed as change in relative heart weight at 5 to 1000 mg/kg, po administered for 7 days; type: organism-based; details: in vivo, 168 h, dose 5-1000 mg/kg, time 7 day
[8] = Hepatotoxicity in Swiss albino mouse assessed as SGOT level at 50 mg/kg, po administered for 7 days (reference value: 31.51 +/- 6.31 U/L); type: toxicity, organism-based; details: in vivo, 168 h, time 7 day; method in brief: as §1
[9] = Antiinflammatory activity in mouse peritoneal macrophage assessed as reduction in LPS-induced TNFalpha production at 10 ug/ml; type: functional; details: dose 10 µg/ml
[10] = Toxicity in Swiss albino mouse assessed as change in relative kidney weight at 5 to 1000 mg/kg, po administered for 7 days; type: organism-based; details: in vivo, 168 h, dose 5-1000 mg/kg, time 7 day
[11] = Hepatotoxicity in Swiss albino mouse assessed as serum protein level at 1000 mg/kg, po administered for 7 days (reference value: 5.73 +/- 0.21 mg/ml); type: toxicity, organism-based; details: in vivo, 168 h, time 7 day; method in brief: as §1
[12] = Antiinflammatory activity in mouse peritoneal macrophage assessed as reduction in LPS-induced IL6 production at 10 ug/ml; type: functional; details: dose 10 µg/ml
[13] = Renal toxicity in Swiss albino mouse assessed as creatinine level at 50 mg/kg, po administered for 7 days (reference value: 0.76 +/- 0.06 mg/dl); type: organism-based; details: in vivo, 168 h, time 7 day; method in brief: as §1
[14] = Hepatotoxicity in Swiss albino mouse assessed as alkaline phosphatase level at 1000 mg/kg, po administered for 7 days (reference value: 260.10 +/- 26.76 U/L); type: toxicity, organism-based; details: in vivo, 168 h, time 7 day; method in brief: as §1
[15] = Antiinflammatory activity in mouse peritoneal macrophage assessed as inhibition of LPS-induced TNFalpha production at 1 ug/ml relative to control; type: functional; design: scale not given: the % may be the effect or the level left; details: dose 1 µg/ml
[16] = Toxicity in Swiss albino mouse assessed as behavioural changes at 5 to 1000 mg/kg, po administered for 7 days; type: organism-based; details: in vivo, 168 h, dose 5-1000 mg/kg, time 7 day
[17] = Hepatotoxicity in Swiss albino mouse assessed as alkaline phosphatase level at 5 mg/kg, po administered for 7 days (reference value: 260.10 +/- 26.76 U/L); type: toxicity, organism-based; details: in vivo, 168 h, time 7 day; method in brief: as §1
MCF7 = experiment: Cytotoxicity against human MCF7 cells incubated for 72 hrs by Sulphorhodamine assay; type: functional, cell-based; details: MCF7, 72 h
[18] = Toxicity in Swiss albino mouse assessed as RBC level at 1000 mg/kg, po administered for 7 days (reference value: 7.13 +/- 0.40 million/mm3); type: organism-based, Erythrocyte; details: in vivo, 168 h, time 7 day; method in brief: as §1
Tubulin (Homo sapiens) = Tubulin (Homo sapiens) (UniProt P68371+Q9H4B7+P0DPH7+P68366+Q13509+Q71U36+P04350+Q3ZCM7+P07437+P68363+Q9BQE3+Q6PEY2+Q13885+Q9BVA1+Q9BUF5); experiment: Induction of microtubule stabilization (unknown origin) at 0.2 to 5 uM; type: protein-complex assay; details: dose 0.2-5 µM
[19] = Renal toxicity in Swiss albino mouse assessed as creatinine level at 1000 mg/kg, po administered for 7 days (reference value: 0.76 +/- 0.06 mg/dl); type: organism-based; details: in vivo, 168 h, time 7 day; method in brief: as §1
[20] = Toxicity in Swiss albino mouse assessed as mortality at 5 to 1000 mg/kg, po administered for 7 days; type: organism-based; details: in vivo, 168 h, dose 5-1000 mg/kg, time 7 day
[21] = Hepatotoxicity in Swiss albino mouse assessed as SGOT level at 1000 mg/kg, po administered for 7 days (reference value: 31.51 +/- 6.31 U/L); type: toxicity, organism-based; details: in vivo, 168 h, time 7 day; method in brief: as §1
[22] = Hepatotoxicity in Swiss albino mouse assessed as SGPT level at 50 mg/kg, po administered for 7 days (reference value: 17.01 +/- 2.33 U/L); type: toxicity, organism-based; details: in vivo, 168 h, time 7 day; method in brief: as §1
[23] = Hepatotoxicity in Swiss albino mouse assessed as SGPT level at 300 mg/kg, po administered for 7 days (reference value: 17.01 +/- 2.33 U/L); type: toxicity, organism-based; details: in vivo, 168 h, time 7 day; method in brief: as §1
[24] = Toxicity in Swiss albino mouse assessed as triglyceride level at 5 mg/kg, po administered for 7 days (reference value: 136.88 +/- 3.12 mg/dl); type: organism-based; details: in vivo, 168 h, time 7 day
[25] = Hepatotoxicity in Swiss albino mouse assessed as albumin level at 50 mg/kg, po administered for 7 days (reference value: 4.12 +/- 0.17 g/dl); type: toxicity, organism-based; details: in vivo, 168 h, time 7 day; method in brief: as §1
[26] = Hepatotoxicity in Swiss albino mouse assessed as serum protein level at 5 mg/kg, po administered for 7 days (reference value: 5.73 +/- 0.21 mg/ml); type: toxicity, organism-based; details: in vivo, 168 h, time 7 day; method in brief: as §1
[27] = Hepatotoxicity in Swiss albino mouse assessed as albumin level at 1000 mg/kg, po administered for 7 days (reference value: 4.12 +/- 0.17 g/dl); type: toxicity, organism-based; details: in vivo, 168 h, time 7 day; method in brief: as §1
[28] = Toxicity in Swiss albino mouse assessed as haemoglobin level at 5 mg/kg, po administered for 7 days (reference value: 15.66 +/- 0.80 g/dl); type: organism-based; details: in vivo, 168 h, time 7 day
[29] = Hepatotoxicity in Swiss albino mouse assessed as SGPT level at 1000 mg/kg, po administered for 7 days (reference value: 17.01 +/- 2.33 U/L); type: toxicity, organism-based; details: in vivo, 168 h, time 7 day; method in brief: as §1
[30] = Toxicity in Swiss albino mouse assessed as RBC level at 50 mg/kg, po administered for 7 days (reference value: 7.13 +/- 0.40 million/mm3); type: organism-based, Erythrocyte; details: in vivo, 168 h, time 7 day; method in brief: as §1
[31] = Toxicity in Swiss albino mouse assessed as haemoglobin level at 1000 mg/kg, po administered for 7 days (reference value: 15.66 +/- 0.80 g/dl); type: organism-based; details: in vivo, 168 h, time 7 day
[32] = Toxicity in Swiss albino mouse assessed as cholesterol level at 50 mg/kg, po administered for 7 days (reference value: 140.17 +/- 3.76 mg/dl); type: organism-based; details: in vivo, 168 h, time 7 day
[33] = Toxicity in Swiss albino mouse assessed as cholesterol level at 300 mg/kg, po administered for 7 days (reference value: 140.17 +/- 3.76 mg/dl); type: organism-based; details: in vivo, 168 h, time 7 day
[34] = Toxicity in Swiss albino mouse assessed as change in absolute liver weight at 5 to 1000 mg/kg, po administered for 7 days; type: organism-based; details: in vivo, 168 h, dose 5-1000 mg/kg, time 7 day

Q: Which results are given for COc1cc(C2/C(=C/c3ccc(/C=C/C(=O)NO)cc3)C(=O)c3cc(OC)c(OC)c(OC)c32)cc(OC)c1OC (stereo unspecified)?
A: Activity [1]: 15.54 g/dL; Activity [2]: 16.77 g/dL; Activity [3]: Non-Toxic; Activity [4]: 30.22 g; Activity [5]: 162.42 mg/dL; Activity [6]: 0.64 mg/dL; Activity [7]: Non-Toxic; Activity [8]: 33.67 U/L; Activity [9]: 872.08 pg/mL; Activity [10]: Non-Toxic; Activity [11]: 5.87 mg/mL; Activity [12]: 2199.42 pg/mL; Activity [13]: 0.69 mg/dL; Activity [14]: 277.51 U/L; Activity [15]: 17.28%; Activity [16]: Non-Toxic; Activity [17]: 221.34 U/L; pIC50 (MCF7): < 4.00; Activity [18]: 8.53 million/mm3; Activity (Tubulin (Homo sapiens)): Active; Activity [19]: 0.74 mg/dL; Activity [20]: Non-Toxic; Activity [21]: 33.4 U/L; Activity [22]: 19.56 U/L; Activity [23]: 17.95 U/L; Activity [24]: 146.79 mg/dL; Activity [25]: 4.36 g/dL; Activity [26]: 5.44 mg/mL; Activity [27]: 4.53 g/dL; Activity [28]: 17.63 g/dL; Activity [29]: 22.91 U/L; Activity [30]: 8.82 million/mm3; Activity [31]: 16.73 g/dL; Activity [32]: 157.99 mg/dL; Activity [33]: 157.14 mg/dL; Activity [34]: Non-Toxic
